Experimental data published in ChEMBL document CHEMBL1124683, “Synthesis and in vitro activity of 1 beta-methyl C-2 quaternary heterocyclic alkylthio carbapenems” (J Med Chem, 1989).
≈ marks a conversion by molar mass, not a printed value.

Legend:
Sus scrofa = species: Sus scrofa; test: Compound was evaluated for the rate of hydrolysis by renal dipeptidase relative to hog renal dipeptidase; type: ADME; settings: pig; in the assay text read “relative to imipenem” for “relative to hog renal dipeptidase”
Outline: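 Purified hog renal dipeptidase. Substrate was 0.10 mM carbapenem in 50 mM MOPS, pH 7.1, freshly prepared. λmax and ε came from the UV difference spectrum before and after β-lactam cleavage by hydroxylamine at 25 °C. Spontaneous absorbance change was followed at 25 °C, then enzyme was added to give ≥10^-4 AU/s. The corrected rate was converted to nmol min^-1 (mL enzyme)^-1 and expressed relative to imipenem.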

Serratia marcescens = test: Compound was tested in vitro for antibacterial activity against Serratia marcescens A-20019; type: functional
Outline: (§1)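 MIC by serial 2-fold dilution in Mueller-Hinton agar, or in broth. Agar surface or broth was inoculated with an appropriately diluted 18–24-h broth culture. Incubation was 37 °C for 17 h. The MIC was the lowest concentration that inhibited visible growth.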

Proteus vulgaris = test: Compound was tested in vitro for antibacterial activity against Proteus vulgaris A-21559; type: functional; outline: as §1
Escherichia coli = test: Compound was tested in vitro for antibacterial activity against Escherichia coli A-15119; type: functional; outline: as §1
Pseudomonas aeruginosa = test: Compound was tested in vitro for antibacterial activity against Pseudomonas aeruginosa; type: functional; outline: as §1
Staphylococcus aureus [1] = test: (§2) Compound was tested in vitro for antibacterial activity against Staphylococcus aureus, pen-res A-9606; type: functional; outline: as §1
Enterobacter cloacae = test: Compound was tested in vitro for antibacterial activity against Enterobacter cloacae A-9695; type: functional; outline: as §1
Staphylococcus aureus [2] = test: as §2; type: functional, staphylococcus aure; outline: as §1

Structure (SMILES): CC(O)[C@H]1C(=O)N2C(C(=O)O)=C(SCc3ccncc3)CC12 (some centres not stated)
- Relative rate (Sus scrofa): 3.84
- MIC (Serratia marcescens): 0.13 µg/mL (≈ 0.406 µM)
- MIC (Proteus vulgaris): 0.03 µg/mL (≈ 0.0936 µM)
- MIC (Escherichia coli): 0.03 µg/mL (≈ 0.0936 µM)
- MIC (Pseudomonas aeruginosa): 32 µg/mL (≈ 99.9 µM)
- MIC (Staphylococcus aureus [1]): 0.03 µg/mL (≈ 0.0936 µM)
- MIC (Enterobacter cloacae): 0.5 µg/mL (≈ 1.56 µM)

Structure (SMILES): CC(O)[C@H]1C(=O)N2C(C(=O)O)=C(SCc3nccn3C)[C@H](C)C12 (some centres not stated)
- Relative rate (Sus scrofa): 0.94
- MIC (Serratia marcescens): 0.016 µg/mL (≈ 0.0474 µM)
- MIC (Proteus vulgaris): 0.016 µg/mL (≈ 0.0474 µM)
- MIC (Escherichia coli): 0.008 µg/mL (≈ 0.0237 µM)
- MIC (Pseudomonas aeruginosa): 16 µg/mL (≈ 47.4 µM)
- MIC (Staphylococcus aureus [1]): 0.016 µg/mL (≈ 0.0474 µM)
- MIC (Enterobacter cloacae): 0.016 µg/mL (≈ 0.0474 µM)

Structure (SMILES): CC(O)[C@H]1C(=O)N2C(C(=O)[O-])=C(SCc3cc[n+](C)cc3)CC12 (some centres not stated)
- Relative rate (Sus scrofa): 0.84
- MIC (Serratia marcescens): 0.13 µg/mL (≈ 0.389 µM)
- MIC (Proteus vulgaris): 0.03 µg/mL (≈ 0.0897 µM)
- MIC (Escherichia coli): 0.03 µg/mL (≈ 0.0897 µM)
- MIC (Pseudomonas aeruginosa): 0.5 µg/mL (≈ 1.5 µM)
- MIC (Staphylococcus aureus [1]): 0.016 µg/mL (≈ 0.0478 µM)

Structure (SMILES): CC(O)[C@H]1C(=O)N2C(C(=O)[O-])=C(SCc3n(C)cc[n+]3C)[C@H](C)C12 (some centres not stated)
- Relative rate (Sus scrofa): 0.003
- MIC (Serratia marcescens): 0.03 µg/mL (≈ 0.0854 µM)
- MIC (Proteus vulgaris): 0.016 µg/mL (≈ 0.0455 µM)
- MIC (Escherichia coli): 0.004 µg/mL (≈ 0.0114 µM)
- MIC (Pseudomonas aeruginosa): 1 µg/mL (≈ 2.85 µM)
- MIC (Staphylococcus aureus [1]): 0.008 µg/mL (≈ 0.0228 µM)
- MIC (Enterobacter cloacae): 0.06 µg/mL (≈ 0.171 µM)

Structure (SMILES): CC(O)[C@H]1C(=O)N2C(C(=O)[O-])=C(SCc3cc[n+](C)cc3)[C@H](C)C12 (some centres not stated)
- Relative rate (Sus scrofa): 0.02
- MIC (Serratia marcescens): 0.03 µg/mL (≈ 0.0861 µM)
- MIC (Proteus vulgaris): 0.03 µg/mL (≈ 0.0861 µM)
- MIC (Escherichia coli): 0.016 µg/mL (≈ 0.0459 µM)
- MIC (Pseudomonas aeruginosa): 0.5 µg/mL (≈ 1.44 µM)
- MIC (Staphylococcus aureus [1]): 0.016 µg/mL (≈ 0.0459 µM)
- MIC (Enterobacter cloacae): 0.06 µg/mL (≈ 0.172 µM)

Structure (SMILES): Cc1c(CSC2=C(C(=O)[O-])N3C(=O)[C@H](C(C)O)C3C2)ccc[n+]1C (some centres not stated)
- Relative rate (Sus scrofa): 0.4
- MIC (Serratia marcescens): 0.03 µg/mL (≈ 0.0861 µM)
- MIC (Proteus vulgaris): 0.03 µg/mL (≈ 0.0861 µM)
- MIC (Escherichia coli): 0.008 µg/mL (≈ 0.023 µM)
- MIC (Pseudomonas aeruginosa): 0.5 µg/mL (≈ 1.44 µM)
- MIC (Staphylococcus aureus [1]): 0.016 µg/mL (≈ 0.0459 µM)
- MIC (Enterobacter cloacae): 0.016 µg/mL (≈ 0.0459 µM)

Structure (SMILES): Cc1c(CSC2=C(C(=O)[O-])N3C(=O)[C@H](C(C)O)C3[C@H]2C)ccc[n+]1C (some centres not stated)
- Relative rate (Sus scrofa): 0.01
- MIC (Serratia marcescens): 0.16 µg/mL (≈ 0.441 µM)
- MIC (Proteus vulgaris): 0.03 µg/mL (≈ 0.0828 µM)
- MIC (Escherichia coli): 0.004 µg/mL (≈ 0.011 µM)
- MIC (Pseudomonas aeruginosa): 2 µg/mL (≈ 5.52 µM)
- MIC (Staphylococcus aureus [1]): 0.016 µg/mL (≈ 0.0441 µM)
- MIC (Enterobacter cloacae): 0.016 µg/mL (≈ 0.0441 µM)

Structure (SMILES): CC(O)[C@H]1C(=O)N2C(C(=O)[O-])=C(SCc3n(C)cc[n+]3C)CC12 (some centres not stated)
- MIC (Staphylococcus aureus [2]): 0.004 µg/mL (≈ 0.0119 µM)
- Relative rate (Sus scrofa): 0.2
- MIC (Serratia marcescens): 0.016 µg/mL (≈ 0.0474 µM)
- MIC (Proteus vulgaris): 0.008 µg/mL (≈ 0.0237 µM)
- MIC (Escherichia coli): 0.008 µg/mL (≈ 0.0237 µM)
- MIC (Pseudomonas aeruginosa): 2 µg/mL (≈ 5.93 µM)
- MIC (Enterobacter cloacae): 0.03 µg/mL (≈ 0.0889 µM)

Structure (SMILES): C[C@@H](O)[C@H]1C(=O)N2C(C(=O)O)=C(SCCN=CN)C[C@H]12 [IMIPENEM ANHYDROUS]
- Relative rate (Sus scrofa): 1
- MIC (Serratia marcescens): 0.03 µg/mL (≈ 0.1 µM)
- MIC (Proteus vulgaris): 0.03 µg/mL (≈ 0.1 µM)
- MIC (Escherichia coli): 0.016 µg/mL (≈ 0.0534 µM)
- MIC (Pseudomonas aeruginosa): 0.25 µg/mL (≈ 0.835 µM)
- MIC (Staphylococcus aureus [1]): 0.008 µg/mL (≈ 0.0267 µM)
- MIC (Enterobacter cloacae): 0.06 µg/mL (≈ 0.2 µM)
